A selection: hits, their analogues and other compounds. The true share with any hit is near 1.6%.
PPC-1+TRAIL kill = kills PPC-1 cancer cells in the presence of TRAIL. PPC-1 cells + TRAIL, ATPLite viability luminescence. cell killing (% activity), % at 4 µM or 5 µM. 0.41% of 220,000 active. AID 1443;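 active = cell killing above 50% in the first pass at 4 µM, then a duplicate retest at 5 µM averaging 50% or more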;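 note: plate controls were cells with TRAIL plus DMSO for no effect and medium-only wells lacking cells for full effect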
FLuc inh counter = Photinus pyralis luciferase inhibition counter-screen | 1.5% of 200,000 active | inhibition, % at 10 µM | P08659 | ATPLite firefly luciferase biochemical luminescence, 10 min | AID 1006;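 active = inhibition above about 50% when tested at 10 µM, limit read from the data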
Target sequence (P08659 whole entry, looked up): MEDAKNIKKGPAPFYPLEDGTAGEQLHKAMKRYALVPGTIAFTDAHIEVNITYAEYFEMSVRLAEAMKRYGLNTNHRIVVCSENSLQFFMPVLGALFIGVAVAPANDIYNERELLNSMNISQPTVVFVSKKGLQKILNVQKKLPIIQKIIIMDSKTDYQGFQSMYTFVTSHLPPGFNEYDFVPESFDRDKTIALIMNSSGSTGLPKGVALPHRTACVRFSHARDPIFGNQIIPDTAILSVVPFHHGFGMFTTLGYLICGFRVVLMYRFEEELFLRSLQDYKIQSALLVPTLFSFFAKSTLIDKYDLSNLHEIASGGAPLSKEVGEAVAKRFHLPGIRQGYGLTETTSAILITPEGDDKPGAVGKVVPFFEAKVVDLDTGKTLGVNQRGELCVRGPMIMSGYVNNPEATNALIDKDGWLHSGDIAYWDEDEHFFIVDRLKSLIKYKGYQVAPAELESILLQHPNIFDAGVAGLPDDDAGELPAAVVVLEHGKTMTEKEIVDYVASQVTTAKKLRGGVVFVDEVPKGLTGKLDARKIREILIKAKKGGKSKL
FLuc stim CS = affects firefly luciferase, flagging false hits in luciferase stimulation screens | P08659 | ATPlite luciferase biochemical, luminescence, 10 min; 0 = ATP-free wells, 1 = DMSO control | activation factor at 10 µM | 200,000 tested, under 10 active | AID 1027;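 active = luciferase activation factor, scaled between plate controls, of at least 2 with compound at 10 µM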
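Material: Luciferase/luciferin reagent mix; Doses: test compounds dosed from 2 mM stocks in 100% DMSO; Schedule: 10 min incubation after luciferase reagent addition, room temperature; Measured by: luminescence from luciferase reaction; Read-out: luminescence gain marking luciferase activators.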
TRAIL sens C8 = caspase-8 TRAIL sensitization | NB7+C8 cells + TRAIL, ATPlite viability luminescence | inhibition (viability loss, TRAIL sensitization), % at 10 µM | 1% of 360,000 active;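 active = compounds causing at least 50% loss of cell viability in the single-dose screen, relative to plate controls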
* marks the source's active call; other numbers are inactive results; / = not tested or not shown.

SMILES	PPC-1+TRAIL kill	FLuc inh counter	FLuc stim CS	TRAIL sens C8
C[C@H](CO)N1C[C@H](C)[C@@H](CN(C)C(=O)Nc2ccc(C(F)(F)F)cc2)Oc2ccc(NC(=O)Cc3ccccc3)cc2C1=O	/	/	/	4
CSc1ccc(/C=N/NC(=O)c2cc(O)cc(O)c2)cc1	22	74*	0.3	46
CCCCN1C=CC(=C2N=c3cccc([N+](=O)[O-])c3=N2)C=C1	16	1	1	-2
CCOC(=O)CC1(C)NC(C(=O)O)C(C)(C)S1 (configuration not stated)	/	/	/	3
COc1ccc(C(=O)N2CCN(c3ncnc4c(-c5ccccc5)nsc34)CC2)cc1	8	-9	1.1	36
S=C(c1ccc(-c2cccc(Cl)c2)o1)N1CCOCC1	5	27	0.7	19
O=C(Nc1cccc(C(=O)N2CCOCC2)c1)C1CCCC1	/	/	/	-1
Cc1ccc(C(=O)Nc2ccc(O)cc2C(=O)O)cc1	20	59*	0.4	25
N/C(=N\OC(=O)c1ccc(Cl)cc1Cl)c1cccnc1	47	93*	0.1	61*
O=C(O)c1ccccc1N/N=C\c1ccnc2ccccc12	44	89*	0.1	65*
O=C(COc1nc2ccccc2nc1N1CCOCC1)Nc1cccc(S(=O)(=O)N2CCCCC2)c1	-1	-2	1	11
COc1ccc(C(=O)NCC(c2ccccc2)c2ccccc2)cc1S(=O)(=O)N1CCOCC1	/	/	/	-7
Cc1ccc(S(=O)(=O)Nc2ccc(-c3cn4ccc(C)cc4n3)cc2)cc1	-18	2	1	6
COc1ccc(CNC(=O)COC(=O)C2CCC(C(C)(C)C)CC2)cc1 (configuration not stated)	-6	-3	1	17
O=C(NCc1ccccc1)C(c1ccc(O)cc1)N(C(=O)c1cnccn1)c1ccccc1 (configuration not stated)	/	/	/	4
O=c1/c(=C/c2ccc(O)c([N+](=O)[O-])c2)sc2nc3ccccc3n12	-2	21	0.8	35
CCc1c(C)[nH]c2c(C)cccc2c1=O	3	0	1	52*
CC1CCC(NC(=O)C2c3ccccc3C(=O)N2Cc2cccs2)CC1 (configuration not stated)	-2	0	1	-20
O=C(N/N=C/c1ccco1)c1ccccn1	3	26	0.7	15
O=C(Nc1ccc2c(c1)OCO2)c1csc(COCCO)n1	/	/	/	-5
N#C/C(=C\c1cc(Cl)ccc1O)C(=O)NC1CCCCC1	10	-4	1	-10
N#Cc1c(N)n(CCNC(=O)c2ccc(Cl)cc2)c2nc3ccccc3nc12	2	-2	1	-5
c1csc(-c2nc3ccccc3[nH]2)c1	26	24	0.8	-1
Cn1cccc1C(=O)NNC(=O)COc1ccccc1Cl	/	/	/	-8
CC(C)c1nnc(NC(=O)c2sc3ccccc3c2Cl)s1	19	64*	0.4	20
SMILES	PPC-1+TRAIL kill	FLuc inh counter	FLuc stim CS	TRAIL sens C8
CC1CCN(C(=S)Nc2ccc(SC(F)F)cc2)CC1	45	66*	0.3	36
COc1ccc2nc(NC(=O)Nc3ccccc3)sc2c1	33	70*	0.3	59*
Cc1oc(-c2cccc(Cl)c2)nc1CN1CCC(C(=O)NCCCN2CC(C)CC(C)C2)CC1 (configuration not stated)	/	/	/	54*
COc1cc(/C=N/Nc2nc(C)cc(C)n2)ccc1O	/	/	/	3
COc1ccc(-c2csc(N3N=C(C)C(C)C3=O)n2)cc1 (configuration not stated)	23	61*	0.4	8
Cc1noc(C)c1C(=O)Nc1cccnc1	7	-6	1.1	-10
Cc1ccc2nc(-c3cc(N)cc(N)c3)oc2c1	28	94*	0.1	76*
CCOc1ccc(CCN2C(=O)C(=O)N([C@@H](Cc3ccccc3)CN3CCC[C@H]3CN3C(=O)C(=O)NC[C@@H]3Cc3ccccc3)C[C@@H]2Cc2ccc(O)cc2)cc1	/	/	/	4
CCOc1ccc(NC(=O)C(CC(=O)O)Cc2ccc(C)cc2)cc1 (configuration not stated)	/	/	/	-6
CC(/C=N\NC(=O)c1cc(C)oc1C)=C\c1ccccc1	43	76*	0.2	49
CCOC(=O)c1cccc(C2=CC(=O)C[C@H](c3ccc(OC)c(OC)c3)C2)c1	/	/	/	14
Cc1cccc(CS(=O)(=O)c2ncc(Cl)c(C(=O)NCc3ccccc3)n2)c1	/	/	/	-14
N/C(=N\OC(=O)c1ccc(F)cc1)c1ccccc1	6	97*	0	1
Cc1c(NC(=O)COC(=O)CSc2ccc([N+](=O)[O-])cc2)c(=O)n(-c2ccccc2)n1C	/	/	/	6
CCCCC1CCC(C(=O)N(CCCC)c2c(N)n(CCCC)c(=O)[nH]c2=O)CC1 (configuration not stated)	/	/	/	72*
Cc1cc(C(=O)COC(=O)c2cccc(S(=O)(=O)N(C)C)c2)c(C)n1CC1CCCO1 (configuration not stated)	/	/	/	62*
CCN(CC)c1ccc(/C=C/c2nc3ccccc3s2)cc1	16	64*	0.4	/
CSc1cccc(NC(=O)c2ccccn2)c1	19	51*	0.5	/
O=C(CSc1nnc(NC(=O)c2ccccc2F)s1)Nc1ccccc1F	45	89*	0.1	58*
CCCCN=C1NN=C(c2ccc3c(c2)OCCO3)CS1	30	83*	0.2	63*
O=C1N=C(N2CCOCC2)S/C1=C1\C(=O)N(Cc2ccccc2)c2ccc(Br)cc21	-11	-2	1	/
O=C(Nc1ccccc1F)c1nc[nH]c1C(=O)NCc1ccccc1	/	/	/	9
O=C(O)c1cc(/C=C/c2ccc(N3CCOCC3)c([N+](=O)[O-])c2)nc2ccccc12	43	/	/	64*
C[C@H](CO)N1C[C@H](C)[C@@H](CN(C)Cc2ccc(Oc3ccccc3)cc2)Oc2cc(Br)ccc2S1(=O)=O	/	/	/	7
Cc1ccc(NC(=O)Cn2c(O)c(N=NC(=O)c3cc4ccccc4cc3O)c3ccccc32)cc1	5	14	0.9	70*
SMILES	PPC-1+TRAIL kill	FLuc inh counter	FLuc stim CS	TRAIL sens C8
Clc1ccccc1C=NNc1ccccn1	/	/	/	12
COc1cc(C(O)c2nc(-c3ccc(F)cc3OC)cs2)ccc1F (configuration not stated)	/	/	/	-1
O=C1c2ccc(Cl)cc2S(=O)(=O)c2cccc(C(=O)N3CCC(Cc4ccccc4)CC3)c21	/	/	/	93*
COc1ccc(Cc2nnc(N/N=C/c3ccc(O)cc3)[nH]c2=O)cc1OC	28	9	0.9	61*
Cc1ccc(-c2nn3c(C)nnc3c3ccccc23)cc1S(=O)(=O)NCCN1CCOCC1	7	-10	1.1	2
O=C1N/C(=N\N=C\c2ccc3ncccc3c2)SC1Cc1ccc(SC(F)F)cc1 (configuration not stated)	14	61*	0.4	27
O=C(COC(=O)[C@@H]1CCCN1C(=O)c1cccs1)Nc1cccc(Cl)c1	/	/	/	-2
O=C(/C=C/c1cccc(F)c1)N1CCc2ccccc21	43	62*	0.4	64*
Cc1ccccc1-c1nc(-c2cccnc2)no1	15	21	0.8	10
CCC1Oc2ccccc2N(CC(=O)NCc2cccs2)C1=O (configuration not stated)	-8	-4	1	-8
O=C1COc2ccccc2N1Cc1ccc(Cl)cc1	/	/	/	-1
Cc1ccc(C(=O)Nc2sc3c(c2C(=O)O)CCCC3)o1	/	/	/	31
Cc1ccc(-c2nn3c(C)nnc3c3ccccc23)cc1S(=O)(=O)NCc1ccccc1	-4	-8	1.1	52*
Cc1ccc(C)c(N2N=C(C(=O)N(CC(C)C)c3c(N)n(Cc4ccccc4)c(=O)[nH]c3=O)CCC2=O)c1	/	/	/	-2
